In PubChem BioAssay AID463077 (The Scripps Research Institute Molecular Screening Center, 2010):
The source made the active and inactive calls.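 The calls were made as follows: active = compounds whose half-inhibition concentration IC50 on CK1 delta kinase is at most 1 µM; inactive = the rest.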

Molecular target: Casein kinase I isoform delta (Homo sapiens) (UniProt P48730)
Assay: inhibition of casein kinase 1 delta activity – biochemical, radioactive 33P-ATP, purified kinase, powder samples, late-stage follow-up (AID 463077)
Details: purified CK1d, 33P-ATP filter-binding, CK1tide
Procedure, shortened: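 Assay system: purified human casein kinase 1 delta (CK1d) enzyme; medium: pH 7.5 HEPES buffer with 1% DMSO; reagent: 20 µM CK1tide with radiolabelled ATP; compound: 10 points, 1:3 steps, from 50 µM; incubation: 120 min reaction, room temperature; detection: 33P incorporation by filter binding; evaluation: IC50 from radioactivity ratio versus concentration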

Sequence of Casein kinase I isoform delta (Homo sapiens) (P48730 whole entry, looked up, canonical isoform): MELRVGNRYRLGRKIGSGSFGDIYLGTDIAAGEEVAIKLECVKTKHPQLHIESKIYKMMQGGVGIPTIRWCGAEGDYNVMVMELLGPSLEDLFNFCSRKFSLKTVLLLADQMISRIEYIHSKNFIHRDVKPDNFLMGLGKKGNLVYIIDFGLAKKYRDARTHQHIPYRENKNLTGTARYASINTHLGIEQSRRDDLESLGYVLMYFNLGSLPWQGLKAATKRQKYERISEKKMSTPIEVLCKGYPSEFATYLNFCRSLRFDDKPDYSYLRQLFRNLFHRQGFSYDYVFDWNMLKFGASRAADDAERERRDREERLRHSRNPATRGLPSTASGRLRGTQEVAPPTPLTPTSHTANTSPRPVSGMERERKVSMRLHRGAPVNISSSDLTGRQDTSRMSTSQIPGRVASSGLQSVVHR

IC50	Structure (SMILES)
0.815 µM	CC(C)n1cnc2c(NCc3nc4c([N+](=O)[O-])cccc4[nH]3)nc(N3CCOCC3)nc21
0.129 µM	c1ccc2cc3[nH]c(CNc4nc(N5CCOCC5)nc5c4ncn5-c4ccsc4)nc3cc2c1
0.128 µM	FC(F)(F)c1cccc2[nH]c(CNc3nc(N4CCOCC4)nc4c3ncn4-c3ccsc3)nc12
0.049 µM	O=[N+]([O-])c1cccc2[nH]c(CNc3nc(N4CCOCC4)nc4c3ncn4-c3ccsc3)nc12
0.011 µM	N#Cc1ccc2nc(CNc3nc(N4CCOCC4)nc4c3ncn4-c3ccsc3)[nH]c2c1
0.017 µM	COc1ccc2nc(CNc3nc(N4CCOCC4)nc4c3ncn4-c3ccsc3)[nH]c2c1
inactive	Cc1ccnc(NC(=O)CCCOc2cc(=O)n(C)c3ccccc23)c1
0.021 µM	O=[N+]([O-])c1ccc2nc(CNc3nc(N4CCOCC4)nc4c3ncn4-c3ccsc3)[nH]c2c1
0.105 µM	Clc1ccc2nc(CNc3nc(N4CCOCC4)nc4c3ncn4-c3ccsc3)[nH]c2c1
0.161 µM	c1ccc2[nH]c(CNc3nc(N4CCOCC4)nc4c3ncn4-c3ccsc3)nc2c1
0.05 µM	Fc1ccc2nc(CNc3nc(N4CCOCC4)nc4c3ncn4-c3ccsc3)[nH]c2c1
0.361 µM	CCOC(=O)c1cccc2[nH]c(CNc3nc(N4CCOCC4)nc4c3ncn4-c3ccsc3)nc12
0.013 µM	FC(F)(F)c1ccc2nc(CNc3nc(N4CCOCC4)nc4c3ncn4-c3ccsc3)[nH]c2c1
